Bioassay records from PubChem BioAssay.
Only some compounds are listed: those with a hit (about 9.4% of all), similar ones and a draw of the others.
CSC inhib: cancer stem cell viability inhibitors, primary screen, luminescence; cancer stem cell-like cells viability; AID 2717, 2010; 1.1% of 300,000 active; inhibition, % at 7.5 µM; in the data active = inhibition above about 75%; inconclusive = no clear call, values can overlap the other calls; tested in HMLE shEcad cells
Lmaj promast: Leishmania major promastigote growth inhibition, primary screen | 9% of 200,000 active | inhibition, % at 10 µM | Leishmania major promastigotes, resazurin fluorescence viability | AID 1063, 2008; in the data active = inhibition above about 50%;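 note: promastigotes grown with compound for 44 hours at 28 °C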
Mdm2-MdmX inh: inhibitors of human Mdm2-MdmX association, primary screen, cell-based, luminescence, split luciferase, SaOS-2, uHTS; SaOS-2 split-luciferase Mdm2/MdmX complementation; 3% of 330,000 active; inhibition, % at 8 µM; AID 485346, 2010; Protein Mdm4 (Homo sapiens) + E3 ubiquitin-protein ligase Mdm2 (Homo sapiens), …;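 active = inhibition of at least 50% at 8 µM in the primary screen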
Target sequence (O15151 whole entry, looked up): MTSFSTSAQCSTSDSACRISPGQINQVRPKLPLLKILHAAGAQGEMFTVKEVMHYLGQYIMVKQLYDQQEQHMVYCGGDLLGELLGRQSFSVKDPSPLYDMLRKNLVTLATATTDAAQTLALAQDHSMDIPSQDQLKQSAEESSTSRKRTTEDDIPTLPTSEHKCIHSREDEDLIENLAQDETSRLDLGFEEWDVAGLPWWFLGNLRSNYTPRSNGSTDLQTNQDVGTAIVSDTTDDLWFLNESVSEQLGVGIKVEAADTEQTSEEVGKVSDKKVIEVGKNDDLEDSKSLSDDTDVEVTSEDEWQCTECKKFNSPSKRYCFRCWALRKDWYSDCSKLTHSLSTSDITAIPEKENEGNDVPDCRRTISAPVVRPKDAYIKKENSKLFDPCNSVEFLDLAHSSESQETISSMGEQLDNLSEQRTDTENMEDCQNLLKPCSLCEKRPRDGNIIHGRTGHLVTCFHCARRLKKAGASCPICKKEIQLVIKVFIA
Target sequence (Q00987 whole entry, looked up): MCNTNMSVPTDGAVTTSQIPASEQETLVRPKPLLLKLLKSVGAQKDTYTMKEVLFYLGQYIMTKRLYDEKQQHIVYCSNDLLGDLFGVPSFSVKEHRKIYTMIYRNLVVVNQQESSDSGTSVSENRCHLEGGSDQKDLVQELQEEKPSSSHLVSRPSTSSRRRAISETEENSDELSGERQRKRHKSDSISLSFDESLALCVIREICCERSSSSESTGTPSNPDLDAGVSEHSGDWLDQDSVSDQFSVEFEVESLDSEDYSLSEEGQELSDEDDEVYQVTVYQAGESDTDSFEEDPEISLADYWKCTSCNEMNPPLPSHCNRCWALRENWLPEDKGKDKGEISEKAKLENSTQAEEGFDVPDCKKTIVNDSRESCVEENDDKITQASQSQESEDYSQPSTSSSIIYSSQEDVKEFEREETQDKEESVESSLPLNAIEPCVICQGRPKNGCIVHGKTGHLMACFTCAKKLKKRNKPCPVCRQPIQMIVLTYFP
T cruzi repl: inhibitors of intracellular T. cruzi growth, primary screen, luminescence, NIH3T3 host cells | T. cruzi beta-gal in NIH3T3, 90 h | 1.4% of 300,000 active | inhibition, % (no concentration beside the values) | AID 1885, 2009;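 active = mean inhibition across valid replicates above about 55%, limit read from the data; inconclusive = mean below that limit but half or more replicates reach it; inactive = mean below it, under half of replicates reach it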;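 note: signal also drops with host cell toxicity which is not excluded here; 0% = plate median of DMSO wells and 100% = zero luminescence signal; higher percent means less beta-gal luminescence so fewer parasites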
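Material: NIH/3T3 host cells with β-galactosidase reporter T. cruzi; Input: 5,000 host fibroblasts per well; Medium: DMEM, 2% fetal bovine serum; Compound: 50 nL DMSO compound solution per well; Schedule: 3 h host attachment, then at least 90 h co-culture; Detection: luminescent β-galactosidase signal after 60 min lysis.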
SKKanGAS inh: S. pyogenes SKKanGAS growth inhibitors in kanamycin, primary screen, streptokinase expression inhibitor project, SKKanGAS strain, BacTiter-Glo luminescence | 6 h | inhibition, % at 7.5 µM | 1.3% of 300,000 active;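 active = mean replicate score, as percent of positive control median, at least 50; inconclusive = mean below 50 but one replicate at or above 50; inactive = mean and every replicate below 50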;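 note: strain carries kanamycin resistance gene driven by streptokinase promoter and grows in 40 µg/ml kanamycin; loss of luminescence reflects streptokinase promoter inhibition or plain growth inhibition; 0% = median of DMSO wells and 100% = positive control at its reference dose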
Beta cell apopt: inhibitors of cytokine-induced beta cell apoptosis, primary screen, luminescence | INS-1E cytokine-induced death, ATP luminescence, 48 h; percent of positive-control rescue, neutral wells zero | protection from apoptosis, % (concentration not given with the values) | 0.8% of 300,000 active;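 active = Every replicate reaches about 75%, or at least half do and their mean reaches it too, limit read from the data; inconclusive = At least half of replicates reach the limit but their mean does not; inactive = Under half of replicates reach the limit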;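 note: 0% = cytokine-treated negative control wells and 100% = positive control rescue; higher means more ATP so stronger rescue from cytokine killing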
* = called active by the depositor; ? = inconclusive; nt = no result given.

SMILES	CSC inhib	Lmaj promast	Mdm2-MdmX inh	T cruzi repl	SKKanGAS inh	Beta cell apopt
O=C(Nc1cccc(F)c1)NC1CCN(Cc2ccccc2)CC1	-5	56*	6	60*	7	-5
COc1ccc(C(F)(F)F)cc1N/C=C\c1nnnn1-c1ccccc1	9	4	20	15	-22	9
COc1ccc(Cc2[nH]n3c(=O)c(Cl)c(C)nc3c2-c2ccccc2)cc1	10	-7	21	-8	122*	-2
COc1ccc(/C=C2\SC(=O)N=C2N)cc1OC	-6	53*	-14	7	1	-7
Cc1cccc(/C=N/Nc2ccc3ccccc3n2)c1	4	34	46	-1	-17	7
Cc1cc(C)c2ccc(Cl)cc2n1	-12	nt	-11	-17	6	-6
Cc1ccc(S(=O)(=O)NC(CC(=O)N2CCc3ccccc32)c2ccco2)cc1 (stereo not given)	6	17	10	2	1	2
CC(NC(=O)CCl)c1ccc(Cl)c(Cl)c1 (stereo not given)	-4	63*	26	-13	-1	-7
C/C(=N\NC(N)=O)c1ccc(-n2ccnc2)cc1	nt	-5	1	5	-1	0
N#C/C(=C\c1c[nH]c2ccc(Br)cc12)c1ccccn1	79*	nt	49	2	51*	12
CN(C)C(=O)c1ccc(NC(=O)c2cccnc2)cc1	-3	-3	4	-5	-4	96*
ClCc1nc2ccccc2n1Cc1ccccc1	53	nt	-5	45	22	-11
CCN(CCNC(=O)c1cccc(N2CCCC2=O)c1)c1ccccc1	-10	-1	6	-6	1	-11
O=C(N/C(=C\c1ccccc1)C(=O)N1CCCCC1)c1ccc(Br)o1	nt	nt	20	-1	-6	4
Cc1cccc(C(=O)Nc2ccccc2C(=O)NCc2ccco2)c1	1	nt	15	7	2	4
COc1cc(OC)c(C2Nc3ccccc3NC3=C2C(=O)CC(C)(C)C3)cc1OC (stereo not given)	-18	nt	16	4	-10	0
Cc1cc([N+](=O)[O-])ccc1-c1ccc(C2Nc3ccccc3C(=O)N2O)o1 (stereo not given)	131*	99*	41	39	-4	70
Cc1ccc([N+](=O)[O-])c(OCCN2C(=O)NC(C)(C)C2=O)c1	-9	-5	28	2	-5	-11
COc1ccc(OC)c(-c2c3cc(O)c(=O)cc-3oc3cc(O)c(O)cc23)c1	95*	-9	nt	nt	nt	1
Cc1ncc(CN2CCCC(C(=O)Nc3ccc(-c4cccc(F)c4)cc3)C2)s1 (stereo not given)	101*	nt	23	35	0	-11
Cc1cccc(N(C(=O)c2nsc(Cl)c2Cl)C(C(=O)NC2CCCC2)c2ccc(O)cc2)c1 (stereo not given)	12	85*	10	36	-6	4
CCNC(=O)COc1cccc(C(=O)NCc2ccccc2)c1	-19	51*	29	0	-5	-7
CCO[C@H]1OC(C(=O)Nc2ccccc2)=C[C@@H](c2csc3ccccc23)[C@@H]1CCCO	2	58*	41	2	10	4
CCC1CCCCN1CCCNC(=O)C1CC(=O)N(CCc2ccccc2)C1 (stereo not given)	-7	nt	5	-9	-3	0
COc1cccc(C2C(C(=O)Nc3nc4ccccc4s3)=C(C)NC3=C2C(=O)CC(C)(C)C3)c1OC (stereo not given)	-8	58*	18	9	28	6
SMILES	CSC inhib	Lmaj promast	Mdm2-MdmX inh	T cruzi repl	SKKanGAS inh	Beta cell apopt
CCCc1c(C(=O)Nc2ccc(F)cc2C)cnn1-c1ccccc1	-2	nt	47	-6	-2	9
CCCCCOc1ccc(CSCCNC(=S)Nc2ccccc2)cc1	-18	53*	35	51	25	47
O=C1CSc2ccc(C(=O)NCCc3ccc(Cl)cc3Cl)cc2N1	42	nt	0	nt	nt	9
O=C(CCCC(=O)N(CC(=O)NC1CCCC1)c1ccc(F)c(Cl)c1)Nc1ccccn1	-16	nt	17	-20	-2	-5
O=C(Nc1nnc(CC2=CCCCC2)s1)Nc1ccccc1F	16	nt	19	12	2	2
O=C(N/N=C/c1ccc(O)c(O)c1)c1cccc(S(=O)(=O)N2CCCCC2)c1	10	10	-3	-17	0	-1
Cc1cccc(C(=O)NC(=S)Nc2ccc(S(=O)(=O)N3CCCCC3)cc2)c1	5	100*	41	-7	3	14
O=C(NCC(c1ccco1)N1CCc2ccccc2C1)c1ccc(F)cc1 (stereo not given)	0	nt	34	-2	-1	-2
COC(=O)c1ccc(C(=O)OC)c(NC(=O)CN(C)Cc2cccc(Cl)c2Cl)c1	1	15	13	8	69*	2
CCOc1ccccc1N1CC(C(=O)Nc2ccc(S(=O)(=O)N3CCCCC3)cc2)CC1=O (stereo not given)	-3	nt	16	1	11	5
CCn1nc(C)c(NC(=O)/C=C/c2ccc(OC)c(COc3ccc(Cl)cc3Br)c2)c1C	35	15	32	55*	7	nt
Cc1nc(NC(=O)c2ccccc2)sc1Cc1ccc2c(c1)OCO2	42	0	-11	-11	11	13
COc1cc(N2N=C(c3ccccc3)CC2c2ccccc2)c(C=O)cc1C=O (stereo not given)	3	nt	35	7	55*	-4
Cc1ccc(/C=C2\SC(=S)N(CCCC(=O)Nc3ccccc3C(=O)O)C2=O)cc1	0	nt	-32	0	21	4
CCC(C)(C)NC(=O)C(c1ccncc1)N(C(=O)c1sc(C)nc1C)c1ccc(C)cc1 (stereo not given)	14	-3	2	-10	0	nt
Brc1ccccc1OCCCN1CCCC1	6	nt	-10	?	-15	-3
CC1CC(C)CN(CCCNC(=O)c2cc3c(s2)-c2ccccc2OC3)C1 (stereo not given)	28	nt	38	31	-1	5
CCOc1ccc(C2c3[nH]c4ccccc4c3CCN2CCCn2cccn2)cc1 (stereo not given)	-7	44	17	20	-2	-9
Cc1ccc(S(=O)(=O)Oc2ccccc2/C=N/N=C(N)N)cc1	0	74*	29	22	-3	4
Cc1cc2oc(=O)cc(CN3CCCc4ccccc43)c2cc1C	-8	99*	-9	48	10	-6
O=C(COc1ccc(F)cc1Br)NCc1nnc2ccccn12	13	nt	1	nt	nt	-1
O=C(C(=O)N1CCN(c2cccc(Cl)c2)CC1)c1cn(CC(=O)N2CCOCC2)c2ccccc12	-9	nt	1	8	6	-2
CCOC(=O)COn1c(=O)c(-c2ccc(OC)cc2)[n+]([O-])c2ccccc21	-11	nt	2	-6	-3	0
